Experimental findings from ChEMBL document CHEMBL1149123, “Antineoplastic agents. 499. Synthesis of hystatin 2 and related 1H-benzo[de][1,6]-naphthyridinium salts from aaptamine” (J Med Chem, 2004) are described below.

Each structure is given as a SMILES string. The source made the active and inactive calls. The calls are words filed in the database; no cut-off is given here.

Assay [1] has as its system Micrococcus luteus. The experiment in a line: Antimicrobial activity against Micrococcus luteus; 0.5-2. It is filed as functional.
The target in assay [2] is Protein kinase C alpha type (Homo sapiens) (UniProt P17252). The assay is described as follows: Inhibition of PKC alpha at […]. The conditions noted are these: concentration not given here. The essentials: (§1)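 PKC alpha ligand binding, measured as inhibition of [20-³H]phorbol 12,13-dibutyrate binding at a single compound concentration of […]. Triplicate measurements in single or triplicate experiments, depending on compound. Reported as percent inhibition, mean ± SEM.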

The subject of another assay is DU-145. The assay is described as follows: Inhibition of prostate DU-145 cell proliferation. It is filed as functional. The conditions noted are these: Homo sapiens, read-out: ED50 (the source's name).
Another assay has as its system Enterococcus faecalis. The assay is described as follows: Antimicrobial activity against Enterococcus faecali; No inhibition at 64 ug/mL. It is filed as functional.
The target of assay [3] is Protein kinase C alpha type (Homo sapiens) (UniProt P17252). The assay is described as follows: Inhibition of PKC alpha. The essentials: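 Competition with [20-³H]phorbol 12,13-dibutyrate binding to PKC alpha. Full dose–response curves of binding inhibition were determined.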
For assay [4], the system named is Stenotrophomonas maltophilia. The experiment in a line: Antimicrobial activity against Stenotrophomonas maltophilia; No inhibition at 64 ug/mL. It is filed as functional, organism-based.
Assay [5] relates to Mycobacterium tuberculosis. The experiment in a line: Antimicrobial activity against Mycobacterium tuberculosis at 6.25 ug/mL. It is filed as functional.
A further assay concerns Escherichia coli. The experiment in a line: Antimicrobial activity against Escherichia coli; No inhibition at 64 ug/mL. It is filed as functional.
In another assay the test system is BXPC-3. The assay is described as follows: Inhibition of pancreatic BXPC-3 cell proliferation. It is filed as functional. As to conditions: Homo sapiens, read-out: ED50 (the source's name).
For another assay, the system named is P388. The assay is described as follows: Inhibition of murine leukemia P388 cell proliferation. The conditions noted are these: Mus musculus, read-out: ED50 (the source's name). It is filed as functional.
The next assay relates to Staphylococcus aureus. The experiment in a line: Antimicrobial activity against Staphylococcus aureus; No inhibition at 64 ug/mL. It is filed as functional, organism-based.
The next assay deals with NCI-H460. The experiment in a line: Inhibition of lung NCI-H460 cell proliferation. It is filed as functional. The conditions noted are these: Homo sapiens, read-out: ED50 (the source's name).
A further assay has as its system Enterobacter cloacae. The experiment in a line: Antimicrobial activity against Enterobacter cloacae; No inhibition at 64 ug/mL. It is filed as functional, organism-based.
In assay [6] the target is Protein kinase C alpha type (Homo sapiens) (UniProt P17252). The experiment in a line: Displacement of [20-3H]-phorbol 12,13-dibutyrate from protein kinase C alpha at […]. The conditions noted are these: concentration not given here. In a few lines:
as §1

The subject of another assay is SF-268. The experiment in a line: Inhibition of CNS SF-268 cell proliferation. It is filed as functional. The conditions noted are these: Homo sapiens, read-out: ED50 (the source's name).
Assay [7] deals with Neisseria gonorrhoeae. The assay is described as follows: Antimicrobial activity against Neisseria gonorrhoeae; No inhibition at 64 ug/mL. It is filed as functional.
The subject of a further assay is Cryptococcus neoformans. The experiment in a line: Antimicrobial activity against Cryptococcus neoformans; No inhibition at 64 ug/mL. It is filed as functional, organism-based.
A further assay relates to KM-20L2. The experiment in a line: Inhibition of colon KM20L2 cell proliferation. As to conditions: Homo sapiens, read-out: ED50 (the source's name). It is filed as functional.
In assay [8] the test system is Streptococcus pneumoniae. The assay is described as follows: Antimicrobial activity against Streptococcus pneumoniae; No inhibition at 64 ug/mL. It is filed as functional.
For another assay, the system named is MCF7. The experiment in a line: Inhibition of breast MCF-7 cell proliferation. The conditions noted are these: Homo sapiens, read-out: ED50 (the source's name). It is filed as functional.
The test system of another assay is Candida albicans. The assay is described as follows: Antimicrobial activity against Candida albicans; No inhibition at 64 ug/mL. It is filed as functional, organism-based.
Assay [9] deals with Neisseria gonorrhoeae. The experiment in a line: Antimicrobial activity against Neisseria gonorrhoeae. It is filed as functional.
The subject of assay [10] is Micrococcus luteus. The experiment in a line: Antimicrobial activity against Micrococcus luteus. It is filed as functional.
Assay [11] relates to Streptococcus pneumoniae. The experiment in a line: Antimicrobial activity against Streptococcus pneumoniae. It is filed as functional.
The test system of assay [12] is Micrococcus luteus. The experiment in a line: Antimicrobial activity against Micrococcus luteus; No inhibition at 64 ug/mL. It is filed as functional, organism-based.
Assay [13] deals with Micrococcus luteus. The assay is described as follows: Antimicrobial activity against Micrococcus luteus; 8-16. It is filed as functional.
The nature of assay [14]: Effect on tubulin assembly was determined. It is filed as functional. The essentials: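 Tubulin assembly tested in vitro, top concentration […].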

For `COc1cc2c3c(cc[n+](Cc4ccccc4)c3c1OC)N(Cc1ccccc1)C=C2.[Cl-]`, the Activity was determined as 2 µg/mL with Micrococcus luteus [1]; 32 µg/mL with Enterococcus faecalis; 8 µg/mL in the assay on Escherichia coli; 0.25 µg/mL in the assay on Neisseria gonorrhoeae [7]; 32 µg/mL in the assay with Streptococcus pneumoniae [8]. In addition, the inhibition in assay [2] amounted to 71.1%; in assay [6] it was 11.8%. In addition, the EC50 in the assay on DU-145 is 0.036 µg/mL; in the assay with BXPC-3, 0.061 µg/mL; with P388, 0.234 µg/mL; with NCI-H460 it was 0.26 µg/mL; with SF-268, 0.064 µg/mL; in the assay with KM-20L2, 0.055 µg/mL. In the assay with MCF7, the EC50 is 0.27 µg/mL. Moreover, the ID50 in assay [3] was 20.8 µM. Further, the result (in assay [4]; in the assay on Staphylococcus aureus; with Enterobacter cloacae; in the assay with Cryptococcus neoformans; in the assay with Candida albicans) was inactive. Moreover, the inhibition at 6.25 µg/mL in assay [5] came out at 98%.

For `COc1ccc(CN2C=Cc3cc(OC)c(OC)c4nccc2c34)cc1.Cl`, the inhibition was less than 6% in assay [2] and 9.2% in [6]. Further, the EC50 worked out at 3.1 µg/mL in the assay with DU-145; 4.2 µg/mL in the assay on BXPC-3; 2.19 µg/mL in the assay on P388; 5.1 µg/mL with NCI-H460; 8.2 µg/mL in the assay with SF-268; 3.9 µg/mL in the assay with KM-20L2. Further, the EC50 in the assay on MCF7 came to 8 µg/mL. In addition, the outcome (with Enterococcus faecalis; in [4]; with Escherichia coli; in the assay with Staphylococcus aureus; in the assay with Enterobacter cloacae; in the assay with Cryptococcus neoformans) was inactive. For the same molecule, the outcome with Candida albicans was inactive. Also, the Activity in the assay on Neisseria gonorrhoeae [9], with Micrococcus luteus [10] and with Streptococcus pneumoniae [11] was 64 µg/mL throughout.

For the molecule `COc1cc2c3c(ccnc3c1OC)N(C)C=C2`, in [2], the inhibition was less than 6%. The EC50 in the assay on DU-145, in the assay on BXPC-3, with P388, in the assay on NCI-H460, in the assay on SF-268 and in the assay with KM-20L2 was more than 10 µg/mL each time. Also, in the assay on MCF7, the EC50 is more than 10 µg/mL.

In turn, `COc1cc(CN2C=Cc3cc(OC)c(OC)c4nccc2c34)cc(OC)c1OC.Cl` had an inhibition in [2] of less than 6%. Further, the EC50 is more than 10 µg/mL with DU-145; more than 10 µg/mL in the assay with BXPC-3; 4.64 µg/mL with P388; more than 10 µg/mL in the assay with NCI-H460; more than 10 µg/mL with SF-268; 3.4 µg/mL in the assay on KM-20L2. For the same molecule, in the assay on MCF7, the EC50 was more than 10 µg/mL. Also, the result (in the assay on Enterococcus faecalis; in assay [4]; in the assay on Escherichia coli; with Micrococcus luteus [12]; with Staphylococcus aureus; in the assay on Enterobacter cloacae) was inactive. The outcome with Cryptococcus neoformans, with Streptococcus pneumoniae [8] and with Candida albicans was inactive. In the assay with Neisseria gonorrhoeae [9], this molecule had an Activity of 64 µg/mL.

Consider `COc1cc2c3c(ccnc3c1OC)N(Cc1ccccc1)C=C2.Cl`, for which the inhibition in [2] is less than 6%; in assay [6] it was 6.4%. In addition, the EC50 in the assay on DU-145 was 4.4 µg/mL; with BXPC-3 it was 4.3 µg/mL; with P388, 1.64 µg/mL; in the assay with NCI-H460, 4.9 µg/mL; in the assay with SF-268, more than 10 µg/mL; with KM-20L2, 2.2 µg/mL. The EC50 in the assay on MCF7 is more than 10 µg/mL. For the same molecule, the outcome (in the assay on Enterococcus faecalis; in [4]; in the assay on Escherichia coli; with Micrococcus luteus [12]; in the assay on Staphylococcus aureus; with Enterobacter cloacae) was inactive. The result in the assay on Cryptococcus neoformans and in the assay with Candida albicans was inactive. Also, the Activity in the assay with Neisseria gonorrhoeae [9] and in the assay with Streptococcus pneumoniae [11] was 64 µg/mL each time.

On to `COc1ccc(C[n+]2ccc3c4c(cc(OC)c(OC)c42)C=CN3Cc2cc(OC)c(OC)c(OC)c2)cc1O.[Br-]`, for which the inhibition in assay [2] came to 43.2%; in assay [6], 16%. Moreover, the EC50 in the assay with DU-145, in the assay on BXPC-3, with P388, in the assay with NCI-H460, in the assay on SF-268 and with KM-20L2 was more than 10 µg/mL each time. In addition, in the assay on MCF7, the EC50 was more than 10 µg/mL. Also, the result (with Enterococcus faecalis; in [4]; in the assay with Escherichia coli; in the assay with Staphylococcus aureus; in the assay with Enterobacter cloacae; in the assay on Neisseria gonorrhoeae [7]) was inactive. For the same molecule, the outcome with Cryptococcus neoformans, in the assay with Streptococcus pneumoniae [8] and in the assay with Candida albicans was inactive. This molecule gave an Activity with Micrococcus luteus [13] of 16 µg/mL.

Molecule `COc1cc2c3c(cc[n+](C)c3c1OC)N(C)C=C2.[I-]` showed an inhibition in assay [2] of less than 6%. Also, the EC50 was 3.5 µg/mL with DU-145; 7.1 µg/mL with BXPC-3; 3.89 µg/mL in the assay with P388; more than 10 µg/mL in the assay on NCI-H460; 0.69 µg/mL in the assay with SF-268; 6.1 µg/mL in the assay with KM-20L2. Further, in the assay with MCF7, the EC50 worked out at 4.9 µg/mL.

Molecule `COc1cc2ccnc3c2c(c1O)N(C)C=C3` [ISOAAPTAMINE] showed an IC50 in assay [14] of 31 µM.

Broadly, the inhibition is the share of the control response that was lost under treatment. A word on the IC50: it is the concentration that gives 50% inhibition. Higher therefore signals weaker potency in that assay.
